Assay results as given in ChEMBL document CHEMBL3632612, “Discovery of WQ-3810: Design, synthesis, and evaluation of 7-(3-alkylaminoazetidin-1-yl)fluoro-quinolones as orally active antibacterial agents” (Eur J Med Chem, 2015).
In brackets after ≈: the same amount, converted by molar mass.

Tests used:
Providencia rettgeri = assay: Antibacterial activity against Providencia rettgeri W1008 assessed as growth inhibition at 128 to 0.002 mg/L incubated for 18 hrs at 37 degC by agar dilution method; assay type: functional; details: W1008, 18 h
In short: (§1)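 Agar dilution on Mueller Hinton agar per Japanese Society of Chemotherapy standard method; about 10⁴ cfu inoculated onto plates holding two-fold dilution series; incubation 37°C, 18 h; MIC read as growth endpoint.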

Klebsiella pneumoniae [1] = assay: Antibacterial activity against Klebsiella pneumoniae KC-1 assessed as growth inhibition at 128 to 0.002 mg/L incubated for 18 hrs at 37 degC by agar dilution method; assay type: functional; details: KC-1, 18 h; in short: as §1
Proteus vulgaris = assay: Antibacterial activity against Proteus vulgaris IFO3167 assessed as growth inhibition at 128 to 0.002 mg/L incubated for 18 hrs at 37 degC by agar dilution method; assay type: functional; details: IFO3167, 18 h; in short: as §1
Enterobacter cloacae = assay: Antibacterial activity against Enterobacter cloacae IFO13535 assessed as growth inhibition at 128 to 0.002 mg/L incubated for 18 hrs at 37 degC by agar dilution method; assay type: functional; details: IFO13535, 18 h; in short: as §1
Pseudomonas aeruginosa [2] = assay: Antibacterial activity against Pseudomonas aeruginosa IFO3445 assessed as growth inhibition at 128 to 0.002 mg/L incubated for 18 hrs at 37 degC by agar dilution method; assay type: functional; details: IFO3445, 18 h; in short: as §1
Escherichia coli [3] = assay: Antibacterial activity against Escherichia coli NIHJ assessed as growth inhibition at 128 to 0.002 mg/L incubated for 18 hrs at 37 degC by agar dilution method; assay type: functional; in short: as §1
[4] = Drug excretion in Sprague-Dawley rat bile assessed as unmetabolized form at 5 mg/kg, iv after 24 hrs by HPLC; assay type: ADME, organism-based; details: read-out: Drug excretion
In short: (§2)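 Six-week male Sprague-Dawley rats, fasted overnight; oral dose suspended in 0.5% methylcellulose, iv dose dissolved in 0.04 N NaOH. Urine from intact rats in metabolic cages, bile from bile duct-cannulated rats, 0–24 h. Bile alkaline-hydrolysed (1 N NaOH, 37°C, 1 h) to convert glucuronides; HPLC with UV 290 nm and internal standard; % of dose; mean ± S.D., three rats.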

[5] = Drug excretion in Sprague-Dawley rat bile assessed as unmetabolized form at 10 mg/kg, po after 24 hrs by HPLC; assay type: ADME, organism-based; details: read-out: Drug excretion; in short: as §2
Escherichia coli [6] = assay: Antibacterial activity against Escherichia coli 177 assessed as growth inhibition at 128 to 0.002 mg/L incubated for 18 hrs at 37 degC by agar dilution method; assay type: functional; details: Escherichia coli, 177, 18 h; in short: as §1
[7] = Drug excretion in Sprague-Dawley rat assessed as unmetabolized form at 5 mg/kg, iv after 24 hrs by HPLC; assay type: ADME, organism-based; details: in vivo, read-out: Drug excretion; in short: as §2
Escherichia coli [8] = assay: Antibacterial activity against Escherichia coli KC-14 assessed as growth inhibition at 128 to 0.002 mg/L incubated for 18 hrs at 37 degC by agar dilution method; assay type: functional; details: KC-14, 18 h; in short: as §1
Serratia marcescens [9] = assay: Antibacterial activity against Serratia marcescens T-55 assessed as growth inhibition at 128 to 0.002 mg/L incubated for 18 hrs at 37 degC by agar dilution method; assay type: functional; details: T-55, 18 h; in short: as §1
[10] = Drug excretion in Sprague-Dawley rat at 10 mg/kg, po after 24 hrs by HPLC; assay type: ADME, organism-based; details: in vivo, read-out: Drug excretion; in short: as §2
Salmonella typhimurium = assay: Antibacterial activity against Salmonella typhimurium IFO13245 assessed as growth inhibition at 128 to 0.002 mg/L incubated for 18 hrs at 37 degC by agar dilution method; assay type: functional, Salmonella enterica subsp. enterica serovar Typhimurium; details: Salmonella enterica, IFO13245, 18 h; in short: as §1
DNA gyrase = DNA gyrase (Escherichia coli, UniProt P0AES4+P0AES6); assay: Inhibition of Escherichia coli DNA gyrase preincubated for 5 mins at 37 degC before addition of relaxed pBR322 as substrate by supercoiling assay; assay type: protein-complex assay
Klebsiella pneumoniae [11] = assay: Antibacterial activity against Klebsiella pneumoniae DT-S assessed as growth inhibition at 128 to 0.002 mg/L incubated for 18 hrs at 37 degC by agar dilution method; assay type: functional; in short: as §1
Citrobacter freundii = assay: Antibacterial activity against Citrobacter freundii IFO1268 assessed as growth inhibition at 128 to 0.002 mg/L incubated for 18 hrs at 37 degC by agar dilution method; assay type: functional; details: IFO1268, 18 h; in short: as §1
[12] = Oral drug absorption in Sprague-Dawley rat at 10 mg/kg, po after 24 hrs by HPLC; assay type: ADME, organism-based; details: in vivo
In short: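 Absorption rate computed as total urinary plus biliary excretion (% of dose, summed means) after oral dosing divided by total after iv dosing; excretion measured in fasted male Sprague-Dawley rats by HPLC over 24 h, bile glucuronides alkaline-hydrolysed.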

Proteus mirabilis = assay: Antibacterial activity against Proteus mirabilis IFO3849 assessed as growth inhibition at 128 to 0.002 mg/L incubated for 18 hrs at 37 degC by agar dilution method; assay type: functional; details: IFO3849, 18 h; in short: as §1
[13] = system: Acinetobacter calcoaceticus; assay: Antibacterial activity against Acinetobacter calcoaceticus Ac-54 assessed as growth inhibition at 128 to 0.002 mg/L incubated for 18 hrs at 37 degC by agar dilution method; assay type: functional; details: Ac-54, 18 h; in short: as §1
[14] = Drug excretion in Sprague-Dawley rat urine at 10 mg/kg, po after 24 hrs by HPLC; assay type: ADME, organism-based; details: read-out: Drug excretion; in short: as §2
[15] = Drug excretion in Sprague-Dawley rat urine at 5 mg/kg, iv after 24 hrs by HPLC; assay type: ADME, organism-based; details: read-out: Drug excretion; in short: as §2
Pseudomonas aeruginosa [16] = assay: Antibacterial activity against Pseudomonas aeruginosa E-2 assessed as growth inhibition at 128 to 0.002 mg/L incubated for 18 hrs at 37 degC by agar dilution method; assay type: functional; details: E-2, 18 h; in short: as §1
Morganella morganii = assay: Antibacterial activity against Morganella morganii W1026 assessed as growth inhibition at 128 to 0.002 mg/L incubated for 18 hrs at 37 degC by agar dilution method; assay type: functional; details: W1026, 18 h; in short: as §1
Pseudomonas aeruginosa [17] = assay: Antibacterial activity against Pseudomonas aeruginosa 15846 assessed as growth inhibition at 128 to 0.002 mg/L incubated for 18 hrs at 37 degC by agar dilution method; assay type: functional; details: Pseudomonas aeruginosa, 15846, 18 h; in short: as §1
Serratia marcescens [18] = assay: Antibacterial activity against Serratia marcescens IFO3736 assessed as growth inhibition at 128 to 0.002 mg/L incubated for 18 hrs at 37 degC by agar dilution method; assay type: functional; details: IFO3736, 18 h; in short: as §1
[19] = Passive permeability of the compound after 5 hrs at 25 degC by PAMPA assay; assay type: physicochemical; details: read-out: Peff
In short: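 PAMPA: 10 µM compound in PBS with 5% MeOH in donor, PBS acceptor; 25°C, 5 h; both sides quantified by HPLC; Peff derived from donor/acceptor concentrations, volumes, 0.3 cm² filter area and 18,000 s; mean ± S.D., n=3.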

[20] = Solubility of the compound in JP2 solution at pH 6.8 after 24 hrs at 25 degC by HPLC; assay type: physicochemical
In short: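 Excess solid shaken in JP2 (50 mM potassium dihydrogenphosphate, pH 6.8) at 25°C for 24 h to equilibrium, filtered 0.45 µm; filtrate concentration by reversed-phase UPLC, UV 290 nm; mean ± S.D., n=3.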

Structure (SMILES): CCNC1CN(c2c(F)cc3c(=O)c(C(=O)O)cn(-c4nc(N)c(F)cc4F)c3c2C)C1
- MIC (Providencia rettgeri): 0.12 µg/mL (≈ 0.268 µM)
- MIC (Klebsiella pneumoniae [1]): 0.12 µg/mL (≈ 0.268 µM)
- MIC (Proteus vulgaris): 0.12 µg/mL (≈ 0.268 µM)
- MIC (Enterobacter cloacae): 0.12 µg/mL (≈ 0.268 µM)
- MIC (Pseudomonas aeruginosa [2]): 0.12 µg/mL (≈ 0.268 µM)
- MIC (Escherichia coli [3]): 0.006 µg/mL (≈ 0.0134 µM)
- dose excreted at 24 h [4]: 51%
- dose excreted at 24 h [5]: 49%
- MIC (Escherichia coli [6]): 0.006 µg/mL (≈ 0.0134 µM)
- dose excreted at 24 h [7]: 91%
- MIC (Escherichia coli [8]): 0.006 µg/mL (≈ 0.0134 µM)
- MIC (Serratia marcescens [9]): 0.12 µg/mL (≈ 0.268 µM)
- dose excreted at 24 h [10]: 69%
- MIC (Salmonella typhimurium): 0.12 µg/mL (≈ 0.268 µM)
- IC50 (DNA gyrase): 174 nM
- MIC (Klebsiella pneumoniae [11]): 0.12 µg/mL (≈ 0.268 µM)
- MIC (Citrobacter freundii): 0.12 µg/mL (≈ 0.268 µM)
- Fa at 24 h [12]: 76%
- MIC (Proteus mirabilis): 0.12 µg/mL (≈ 0.268 µM)
- MIC [13]: 0.12 µg/mL (≈ 0.268 µM)
- dose excreted at 24 h [14]: 20%
- dose excreted at 24 h [15]: 41%
- MIC (Pseudomonas aeruginosa [16]): 0.12 µg/mL (≈ 0.268 µM)
- MIC (Morganella morganii): 0.12 µg/mL (≈ 0.268 µM)
- MIC (Pseudomonas aeruginosa [17]): 0.12 µg/mL (≈ 0.268 µM)
- MIC (Serratia marcescens [18]): 0.12 µg/mL (≈ 0.268 µM)
- Papp at 5 h [19]: 0.29 ×10⁻⁶ cm/s
- solubility at 24 h [20]: 45 µg/mL (≈ 101 µM)

Structure (SMILES): CCCNC1CN(c2c(F)cc3c(=O)c(C(=O)O)cn(-c4nc(N)c(F)cc4F)c3c2C)C1
- MIC (Providencia rettgeri): 0.21 µg/mL (≈ 0.455 µM)
- MIC (Klebsiella pneumoniae [1]): 0.21 µg/mL (≈ 0.455 µM)
- MIC (Proteus vulgaris): 0.21 µg/mL (≈ 0.455 µM)
- MIC (Enterobacter cloacae): 0.21 µg/mL (≈ 0.455 µM)
- MIC (Pseudomonas aeruginosa [2]): 0.21 µg/mL (≈ 0.455 µM)
- MIC (Escherichia coli [3]): 0.012 µg/mL (≈ 0.026 µM)
- dose excreted at 24 h [5]: 74%
- MIC (Escherichia coli [6]): 0.012 µg/mL (≈ 0.026 µM)
- MIC (Escherichia coli [8]): 0.012 µg/mL (≈ 0.026 µM)
- MIC (Serratia marcescens [9]): 0.21 µg/mL (≈ 0.455 µM)
- dose excreted at 24 h [10]: 91%
- MIC (Salmonella typhimurium): 0.21 µg/mL (≈ 0.455 µM)
- IC50 (DNA gyrase): 412 nM
- MIC (Klebsiella pneumoniae [11]): 0.21 µg/mL (≈ 0.455 µM)
- MIC (Citrobacter freundii): 0.21 µg/mL (≈ 0.455 µM)
- Fa at 24 h [12]: > 90%
- MIC (Proteus mirabilis): 0.21 µg/mL (≈ 0.455 µM)
- MIC [13]: 0.21 µg/mL (≈ 0.455 µM)
- dose excreted at 24 h [14]: 17%
- MIC (Pseudomonas aeruginosa [16]): 0.21 µg/mL (≈ 0.455 µM)
- MIC (Morganella morganii): 0.21 µg/mL (≈ 0.455 µM)
- MIC (Pseudomonas aeruginosa [17]): 0.21 µg/mL (≈ 0.455 µM)
- MIC (Serratia marcescens [18]): 0.21 µg/mL (≈ 0.455 µM)
- Papp at 5 h [19]: 1.1 ×10⁻⁶ cm/s
- solubility at 24 h [20]: 41 µg/mL (≈ 88.9 µM)
